The source made the active and inactive calls. The rule behind the calls is not given here.
Tests used:
[1] = Cytotoxicity against HEK293 cells assessed as inhibition of cell growth incubated for 72 hrs by MTT assay; assay type: toxicity, cell-based; conditions: human
Outline: (§1)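 MTT assay in human tumour lines SW480 (colon), A549 (lung adenocarcinoma), MCF7 and MDA-MB-231 (breast), in non-tumorigenic breast MCF10A, and in human embryonic kidney Hek293 as non-tumour reference. Compounds tested at several concentrations for 72 h; IC50 derived from dose-response and given as mean ± error. Cisplatin as reference.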

SW480 = test: Antiproliferative activity against human SW480 cells assessed as inhibition of cell growth incubated for 72 hrs by MTT assay; assay type: functional, cell-based; conditions: SW480, 72 h; outline: as §1
A549 = test: Antiproliferative activity against human A549 cells assessed as inhibition of cell growth incubated for 72 hrs by MTT assay; assay type: functional, cell-based; conditions: A549, 72 h; outline: as §1
MDA-MB-231 [2] = test: Downregulation of LYPLA2 gene expression in human MDA-MB-231 cells at IC50 concentration incubated for 72 hrs by RT-PCR analysis; assay type: functional, cell-based
Outline: (§2)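 mRNA levels measured by qPCR in MCF7, MDA-MB-231 and MCF10A breast cells after compound treatment, against DMSO-treated vehicle control. LYPLA2 expression given as a ratio to GAPDH. Statistics by Brown-Forsythe and Welch ANOVA with Dunnett T3 correction; p < 0.05 and p < 0.01 marked.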

MDA-MB-231 [3] = test: Antiproliferative activity against human MDA-MB-231 cells assessed as inhibition of cell growth incubated for 72 hrs by MTT assay; assay type: functional, cell-based; conditions: MDA-MB-231, 72 h; outline: as §1
MCF-10A [4] = test: Antiproliferative activity against human MCF-10A cells assessed as inhibition of cell growth incubated for 72 hrs by MTT assay; assay type: functional, cell-based; outline: as §1
MCF7 [5] = test: Antiproliferative activity against human MCF7 cells assessed as inhibition of cell growth incubated for 72 hrs by MTT assay; assay type: functional, cell-based; conditions: MCF7, 72 h; outline: as §1
MCF7 [6] = test: Downregulation of LYPLA2 gene expression in human MCF7 cells at IC50 concentration incubated for 72 hrs by RT-PCR analysis; assay type: functional, cell-based; outline: as §2
[7] = Antiproliferative activity against human H199 cells assessed as inhibition of cell growth at 2.5 to 2 mM incubated for 24 hrs by MTT assay relative to control; assay type: functional; parameters: scale not given: the % may be the effect or the level left; conditions: dose 2.5-2 mM, at 2 to 2.5 mM
[8] = Antiproliferative activity against human SW182 cells assessed as inhibition of cell growth at 2.5 to 2 mM incubated for 24 hrs by MTT assay relative to control; assay type: functional; parameters: scale not given: the % may be the effect or the level left; conditions: dose 2.5-2 mM, at 2 to 2.5 mM
MDA-MB-231 [9] = test: Downregulation of EP300 gene expression in human MDA-MB-231 cells at IC50 concentration incubated for 72 hrs by RT-PCR analysis; assay type: functional, cell-based
MCF7 [10] = test: Downregulation of EP300 gene expression in human MCF7 cells at IC50 concentration incubated for 72 hrs by RT-PCR analysis; assay type: functional, cell-based
MCF-10A [11] = test: Downregulation of LYPLA2 gene expression in human MCF-10A cells at IC50 concentration incubated for 72 hrs by RT-PCR analysis; assay type: functional, cell-based; outline: as §2

| SMILES | IC50 at 72 h [1] [µM] | IC50 (SW480) [µM] | IC50 (A549) [µM] | also measured |
| --- | --- | --- | --- | --- |
| Cc1ccc([C@]2(O)C(=O)N(Cc3cn(Cc4ccccc4)nn3)c3ccccc32)cc1 | > 100 | > 100 | > 100 |  |
| O=C1N(Cc2cn(Cc3ccccc3)nn2)c2ccc(Br)cc2[C@]1(O)c1ccccc1 | 36.1 | 28.7 | 65.9 | Activity (MDA-MB-231 [2]): Active; IC50 (MDA-MB-231 [3]): 1.41 µM; IC50 (MCF-10A [4]): 1.02 µM; IC50 (MCF7 [5]): 1.49 µM; Activity (MCF7 [6]): Active |
| O=C(Cn1cc(CN2C(=O)C(=O)c3ccccc32)nn1)Nc1nc2ccccc2s1 |  |  |  | Activity [7]: >50%; Activity [8]: >50% |
| CCCCn1cc(CN2C(=O)[C@@](O)(c3ccccc3)c3ccccc32)nn1 | > 100 | > 100 | > 100 |  |
| O=C1N(Cc2cn(Cc3ccccc3)nn2)c2ccccc2[C@@]1(O)c1ccccc1 | > 100 | 62.4 | > 100 |  |
| O=C1N(Cc2cn(Cc3ccccc3)nn2)c2ccccc2[C@]1(O)c1ccccc1 | > 100 | 75.3 | > 100 |  |
| O=C1N(Cc2cn(Cc3ccccc3)nn2)c2ccccc2[C@@]1(O)c1ccsc1 | 46.4 | 62.5 | 98 |  |
| CS(=O)(=O)c1ccc2nc(NC(=O)Cn3cc(CN4C(=O)C(=O)c5ccccc54)nn3)sc2c1 |  |  |  | Activity [7]: >50%; Activity [8]: >50% |
| COc1ccc([C@]2(O)C(=O)N(Cc3cn(Cc4ccccc4)nn3)c3ccccc32)cc1 | > 100 | 75.8 | > 100 |  |
| CC(C)[C@@H]1CC[C@@H](C)C[C@@H]1n1cc(CN2C(=O)C(=O)c3ccccc32)nn1 | 23.1 | 8.9 | 53.8 | Activity (MDA-MB-231 [9]): Active; IC50 (MDA-MB-231 [3]): 1.79 µM; IC50 (MCF-10A [4]): 1.08 µM; Activity (MCF7 [10]): Active; IC50 (MCF7 [5]): 1.34 µM |
| O=C1N(Cc2cn(Cc3ccccc3)nn2)c2ccccc2[C@@]1(O)c1ccc2ccccc2c1 | 12.4 | 9.9 | 28.3 | Activity (MDA-MB-231 [2]): Active; IC50 (MDA-MB-231 [3]): 3.1 µM; IC50 (MCF-10A [4]): 1.33 µM; IC50 (MCF7 [5]): 1.75 µM; Activity (MCF-10A [11]): Active |
| O=C1N(Cc2cn(Cc3ccccc3)nn2)c2ccccc2[C@@]1(O)c1cccc(O)c1 | 33.7 | 31.8 | > 100 |  |
| CCCCn1cc(CN2C(=O)[C@](O)(c3ccccc3)c3ccccc32)nn1 | > 100 | > 100 | > 100 |  |
| O=C1N(Cc2cn(Cc3ccccc3)nn2)c2ccccc2[C@@]1(O)c1ccc(F)cc1 | 50.3 | 28.2 | 72.1 |  |
| COc1ccc([C@@]2(O)C(=O)N(Cc3cn(Cc4ccccc4)nn3)c3ccccc32)cc1 | 38 | 36.6 | 95.9 |  |
| O=C1N(Cc2cn(Cc3ccccc3)nn2)c2ccc(Br)cc2[C@@]1(O)c1ccccc1 | 87.3 | 18.9 | 29.3 | IC50 (MDA-MB-231 [3]): 1.62 µM; IC50 (MCF-10A [4]): 1.1 µM; IC50 (MCF7 [5]): 2.04 µM |
| Cc1ccc2nc(NC(=O)Cn3cc(CN4C(=O)C(=O)c5ccccc54)nn3)sc2c1 |  |  |  | Activity [7]: >50%; Activity [8]: >50% |
| CC(C)[C@@H]1CC[C@@H](C)C[C@@H]1n1cc(CN2C(=O)C3(OCCO3)c3ccccc32)nn1 | > 100 | > 100 | > 100 |  |
| Cc1ccc2c(c1)C(=O)C(=O)N2Cc1cn(Cc2ccccc2)nn1 | 26.9 | 26.6 | 41.5 | Activity (MDA-MB-231 [9]): Active; IC50 (MDA-MB-231 [3]): 2.4 µM; IC50 (MCF-10A [4]): 1.54 µM; Activity (MCF7 [10]): Active; IC50 (MCF7 [5]): 1.5 µM |
| O=C1N(Cc2cn(Cc3ccccc3)nn2)c2ccccc2[C@]1(O)c1ccc2ccccc2c1 | 14 | 8.7 | 23.5 |  |
| O=C1N(Cc2cn(Cc3ccccc3)nn2)c2ccccc2[C@]1(O)c1ccc(F)cc1 | 53.5 | 32.1 | 77.3 |  |
| O=C1N(Cc2cn(Cc3ccccc3)nn2)c2ccccc2[C@]1(O)c1ccsc1 | 64 | 29.5 | > 100 |  |
| O=C1C(=O)N(Cc2cn(Cc3ccccc3)nn2)c2ccccc21 | 63.7 | 32.2 | 54.7 | Activity (MDA-MB-231 [9]): Active; IC50 (MDA-MB-231 [3]): 2.95 µM; IC50 (MCF-10A [4]): 1.8 µM; Activity (MCF7 [10]): Active; IC50 (MCF7 [5]): 1.39 µM |

Reference: ChEMBL document CHEMBL5108040, “N-1,2,3-Triazole-isatin derivatives: anti-proliferation effects and target identification in solid tumour cell lines” (RSC Med Chem, 2022)
